Data: ChEMBL document CHEMBL2331450, “Potent BRAF kinase inhibitors based on 2,4,5-trisubstituted imidazole with naphthyl and benzothiophene 4-substituents” (Bioorg Med Chem, 2013)

Columns and labels:
[1] = Antiproliferative activity against human WM266.4 cells after 6 days by SRB assay; type: functional; conditions: WM 266-4, 144 h
Method in brief: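 BRAF-dependent WM266.4 melanoma cells; growth inhibition read by SRB staining and reported as GI50.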

[2] = target: T1, Serine/threonine-protein kinase B-raf (Homo sapiens, UniProt P15056, V600E); assay: Inhibition of BRAF V600E mutant in human WM266.4 cells assessed as inhibition of ERK phosphorylation after 6 hrs by DELFIA assay; type: cell-based
T1 sequence (P15056 2-766 V600E limits assumed): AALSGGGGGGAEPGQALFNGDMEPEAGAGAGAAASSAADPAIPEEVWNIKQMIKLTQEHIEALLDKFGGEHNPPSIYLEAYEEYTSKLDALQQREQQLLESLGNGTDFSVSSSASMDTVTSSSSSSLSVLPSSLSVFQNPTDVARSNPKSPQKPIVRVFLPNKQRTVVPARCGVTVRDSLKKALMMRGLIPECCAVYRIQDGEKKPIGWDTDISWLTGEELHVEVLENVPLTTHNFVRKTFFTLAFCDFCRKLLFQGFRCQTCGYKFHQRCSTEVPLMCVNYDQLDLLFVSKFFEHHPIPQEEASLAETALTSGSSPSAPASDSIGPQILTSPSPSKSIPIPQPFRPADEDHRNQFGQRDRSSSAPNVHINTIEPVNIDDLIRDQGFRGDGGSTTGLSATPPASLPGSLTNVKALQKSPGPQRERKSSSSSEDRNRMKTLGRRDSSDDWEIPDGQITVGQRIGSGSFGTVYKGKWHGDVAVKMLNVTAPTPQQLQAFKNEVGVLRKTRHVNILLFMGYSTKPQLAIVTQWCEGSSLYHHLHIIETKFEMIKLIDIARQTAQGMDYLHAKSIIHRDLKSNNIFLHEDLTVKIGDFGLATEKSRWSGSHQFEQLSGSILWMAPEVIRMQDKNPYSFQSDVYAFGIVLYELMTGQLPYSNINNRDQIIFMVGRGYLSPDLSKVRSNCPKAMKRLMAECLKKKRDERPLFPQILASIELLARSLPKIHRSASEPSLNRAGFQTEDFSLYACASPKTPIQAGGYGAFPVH
Method in brief: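 In BRAF-dependent WM266.4 cells, inhibition of ERK phosphorylation measured in a cellular assay and reported as IC50.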

[3] = target: T1, Serine/threonine-protein kinase B-raf; assay: Inhibition of human recombinant N-terminal His-tagged BRAF V600E mutant expressed in Sf9 cells using GST-tagged MEK1 and ATP as substrate incubated for 10 mins prior to ATP addition measured after 45 mins by DELFIA assay
Method in brief: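 Enzyme assay with the V600E BRAF mutant in vitro; inhibition reported as IC50.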

| IC50 [2] [µM] | IC50 [3] [µM] | SMILES | GI50 [1] [µM] |
| --- | --- | --- | --- |
| 14 | 8.8 | CN(C)CCOc1ccc(-c2nc(-c3ccc4cc(O)ccc4c3)c(-c3ccncc3)[nH]2)cc1 | 4.3 |
| 1.25 | 0.042 | CN(C)CCOc1ccc(-c2nc(-c3ccc4c(O)c(Cl)ccc4c3)c(-c3ccncc3)[nH]2)cc1 | 1.1 |
| 0.25 | 0.029 | CN(C)CCOc1ccc(-c2nc(-c3ccc4c(O)c(F)ccc4c3)c(-c3ccncc3)[nH]2)cc1 | 11 |
| – | > 100 | CN(C)CCOc1ccc(-c2nc(-c3ccc4ccc(=O)[nH]c4c3)c(-c3ccncc3)[nH]2)cc1 | – |
| – | > 100 | CN(C)CCOc1ccc(-c2nc(-c3ccc4[nH]c(=O)ccc4c3)c(-c3ccncc3)[nH]2)cc1 | – |
| – | > 10 | CN(C)CCOc1ccc(-c2nc(-c3ccc4c(=O)[nH]ccc4c3)c(-c3ccncc3)[nH]2)cc1 | – |
| 5.1 | 1.1 | CN(C)CCOc1ccc(-c2nc(-c3ccc4c(N)nccc4c3)c(-c3ccncc3)[nH]2)cc1 | 5.7 |
| – | > 10 | CN(C)CCOc1ccc(-c2nc(-c3ccc4cc(F)ccc4c3)c(-c3ccncc3)[nH]2)cc1 | – |
| – | > 10 | CN(C)CCOc1ccc(-c2nc(-c3ccc4cc(C(=O)O)ccc4c3)c(-c3ccncc3)[nH]2)cc1 | – |
| 5.9 | 0.58 | CN(C)CCOc1ccc(-c2nc(-c3ccc(Cl)c(Cl)c3)c(-c3ccncc3)[nH]2)cc1 | 1.6 |
| – | > 10 | CN(C)CCOc1ccc(-c2nc(-c3ccc(F)c(Cl)c3)c(-c3ccncc3)[nH]2)cc1 | – |
| – | > 10 | CN(C)CCOc1ccc(-c2nc(-c3ccc4c(CO)coc4c3)c(-c3ccncc3)[nH]2)cc1 | – |
| – | > 10 | CN(C)CCOc1ccc(-c2nc(-c3ccc4c(C(N)=O)coc4c3)c(-c3ccncc3)[nH]2)cc1 | – |
| – | > 10 | CN(C)CCOc1ccc(-c2nc(-c3ccc4c(C=O)csc4c3)c(-c3ccncc3)[nH]2)cc1 | – |
| – | > 10 | CN(C)CCOc1ccc(-c2nc(-c3ccc4c(CO)csc4c3)c(-c3ccncc3)[nH]2)cc1 | – |
| 2.3 | 0.19 | CN(C)CCOc1ccc(-c2nc(-c3ccc4c([C@@H](O)C(F)(F)F)csc4c3)c(-c3ccncc3)[nH]2)cc1 | 2.1 |
| 31 | 9.4 | CCCSc1csc2cc(-c3nc(-c4ccc(OCCN(C)C)cc4)[nH]c3-c3ccncc3)ccc12 | 2.3 |
| – | > 10 | CCC[S+]([O-])c1csc2cc(-c3nc(-c4ccc(OCCN(C)C)cc4)[nH]c3-c3ccncc3)ccc12 (configuration not stated) | – |
| – | 14 | CSc1csc2cc(-c3nc(-c4ccc(OCCN(C)C)cc4)[nH]c3-c3ccncc3)ccc12 | – |
| – | > 10 | CN(C)CCOc1ccc(-c2nc(-c3ccc4c([S+](C)[O-])csc4c3)c(-c3ccncc3)[nH]2)cc1 (configuration not stated) | – |
| 3.6 | 1.4 | CN(C)CCOc1ccc(-c2nc(-c3ccc4ccc(O)cc4c3)c(-c3ccncc3)[nH]2)cc1 | 3.2 |
| 0.39 | 0.009 | CN(C)CCOc1ccc(-c2nc(-c3ccc4c(O)cccc4c3)c(-c3ccncc3)[nH]2)cc1 | 0.22 |
| – | > 10 | CCC(O)c1csc2cc(-c3nc(-c4ccc(OCCN(C)C)cc4)[nH]c3-c3ccncc3)ccc12 (racemic) | – |
| – | > 10 | CN(C)CCOc1ccc(-c2nc(-c3ccc4c(C(O)C(F)(F)C(F)(F)F)csc4c3)c(-c3ccncc3)[nH]2)cc1 (racemic) | – |
| 2.7 | 0.33 | CN(C)CCOc1ccc(-c2nc(-c3ccc4c(C(O)C(F)(F)F)csc4c3)c(-c3ccncc3)[nH]2)cc1 (racemic) | 3.1 |
| – | > 10 | CN(C)CCOc1ccc(-c2nc(-c3ccc4sc(C(O)C(F)(F)F)cc4c3)c(-c3ccncc3)[nH]2)cc1 (racemic) | – |
| – | > 10 | CN(C)CCOc1ccc(-c2nc(-c3ccc(C(O)C(F)(F)F)cc3)c(-c3ccncc3)[nH]2)cc1 (racemic) | – |
